The values below come from ChEMBL document CHEMBL4706611, “Selective targeting of the αC and DFG-out pocket in p38 MAPK” (Eur J Med Chem, 2020).

The nature of the series: Metabolic stability in human liver microsomes assessed as compound remaining preincubated for 5 mins in presence of NADPH regeneration system followed by HLM addition measured after 240 mins by LC-MS analysis. The class given is ADME, Microsome. The following applies: read-out: Stabilty. In outline:
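Compounds were incubated with human liver microsomes and sampled at 0, 10, 20, 30, 60, 120, 180 and 240 min. Degradation and metabolite formation were followed by LC-MS, ESI(+). Run in triplicate; mean with standard deviation reported.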
(In general: Microsomes from liver hold many membrane-bound enzymes, among them those of drug oxidation.)
For the compound `CCNC(=O)[C@H](CCC1CCCCC1)NC(=O)c1ccc(CNC(=O)c2cnn(-c3ccccc3)c2N)cc1`, the remaining at 4 h came out at 64%.
The result for `Nc1c(C(=O)NCc2ccc(C(=O)N[C@@H](CCC3CCCCC3)C(=O)Nc3ccc(F)cc3)cc2)cnn1-c1ccccc1` reads 83.5%.
On to `NC(=O)[C@H](CCC1CCCCC1)NC(=O)c1ccc(CNC(=O)c2cnn(-c3ccccc3)c2N)cc1`, for which the remaining at 4 h was determined as 66.9%.
`Nc1c(C(=O)NCc2ccc(C(=O)N[C@@H](CCC3CCCCC3)C(=O)NCc3ccncc3)cc2)cnn1-c1ccccc1`: the remaining at 4 h came out at 99.5%.
